KCNQ1 pot: human KCNQ1 channel potentiation or activation; actives 0.35% (n = 310,000); B-score at 10 µM; P51787; CHO-K1 KCNQ1, thallium flux FluxOR fluorescence; stronger effect = higher value;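 active = fluorescence ratio B-score, a plate-corrected score, at least three library SD, with initial intensity B-score within 5 SD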
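System: CHO-K1 cells stably expressing KCNQ1 / Medium: assay buffer for compound exposure, DMSO matched across wells / Reagent: thallium- and potassium-containing depolarizing buffer / Compound: one concentration, matched DMSO / Incubation: 20 min compound pretreatment at room temperature / Measured by: kinetic FluxOR fluorescence, 10 s baseline plus 110 s post-stimulus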
hERG rescue: compounds protecting human hERG from proarrhythmic drug block; Q12809; CHO-hERG, FluxOR thallium flux, dofetilide IC70 present; actives 0.51% (n = 310,000); activation (rescue from dofetilide block), less the hit threshold, % at 10 µM;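 active = activation above the mean of controls blocked by dofetilide plus 5 SD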;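 note: thallium influx through hERG after potassium depolarization seen as dye fluorescence rise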
KCNK3 block: human KCNK3 channel inhibition, primary screen. actives 0.84% (n = 340,000). B-score at 10 µM. CHO-KCNK3 thallium flux, FluxOR fluorescence; stronger effect = lower value. O14649;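 active = B-score under library mean minus 4 SD, starting fluorescence ratio at most library mean plus 5 SD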;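 note: more negative B-score means stronger inhibition of thallium flux through KCNK3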
KCNK9 inh: blocks the human KCNK9 two-pore domain potassium channel; Q9NPC2; HEK293 KCNK9, FluxOR thallium flux fluorescence; stronger effect = lower value; B-score at 10 µM; actives 1.2% (n = 310,000);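 active = ratio B-score over 3 SD below the library mean, with starting fluorescence within 5 SD of its mean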;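 note: negative B-score means less thallium flux so channel inhibition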
Target sequence (Q9NPC2 whole entry, looked up, the tested form may be a part): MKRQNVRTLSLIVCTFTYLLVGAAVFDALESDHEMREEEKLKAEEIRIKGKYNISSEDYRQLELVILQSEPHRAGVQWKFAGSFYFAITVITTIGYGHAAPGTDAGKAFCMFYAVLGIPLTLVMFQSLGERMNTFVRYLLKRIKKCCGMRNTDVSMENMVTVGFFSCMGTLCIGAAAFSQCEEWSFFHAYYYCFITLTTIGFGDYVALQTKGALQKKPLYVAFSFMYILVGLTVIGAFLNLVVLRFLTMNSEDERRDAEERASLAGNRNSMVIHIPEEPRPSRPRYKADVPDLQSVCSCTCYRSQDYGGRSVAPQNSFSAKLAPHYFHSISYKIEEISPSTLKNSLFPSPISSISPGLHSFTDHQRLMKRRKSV
KCNQ1 inh: inhibitors of human KCNQ1 potassium channel; P51787; CHO-K1 KCNQ1, FluxOR thallium flux fluorescence; stronger effect = higher value; B-score at 10 µM; actives 1.3% (n = 310,000); AID 2642;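 active = compounds whose thallium flux B-score, printed positive for inhibition, exceeds three library SD while starting fluorescence stays within three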;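 note: channel opened by potassium depolarization with thallium stimulus after 20 min compound exposure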
KCNK3 inh conf: human KCNK3 channel inhibition, confirmation assay; shares compounds with KCNK3 block; ratio percent of control, % at 10 µM; actives 99% (n = 2,400); CHO-KCNK3 thallium flux, FluxOR fluorescence; 0% buffer, 100% carvedilol maximal block;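 active = ratio percent of control, averaged over triplicates, above buffer control mean plus 5 SD, cut at about 64% in these data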;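 note: ratio is the fluorescence rise from min to max over baseline after thallium stimulus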
KCNK3 uninduced: activity in cells without induced KCNK3 expression; shares compounds with KCNK3 block; non-induced KCNK3 parental cells, FluxOR thallium flux; stronger effect = lower value; thallium flux ratio (lower = more inhibition) at 10 µM; actives 40% (n = 2,400); AID 651747;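 active = thallium flux ratio, averaged over three wells, more than 5 SD below the buffer control mean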;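 note: host cells are CHO cells without KCNK3 induction; ratio is peak minus trough fluorescence over baseline then normalized to buffer controls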
Numbers without * were called inactive. Most compounds without a hit are left out; they make up all but 3.1% or so of the library.

What do the screens show for `COc1ccc(S(=O)(=O)NCCSCc2ccccc2C)cc1Br`?
KCNQ1 pot: inactive; hERG rescue: -10; KCNK3 block: -8.9*; KCNK9 inh: inactive; KCNQ1 inh: inactive; KCNK3 inh conf: 126*; KCNK3 uninduced: 0.13*

How did CCN1C(=O)c2cccc3c(NC(=O)c4ccccc4)ccc1c23 do in these assays?
KCNQ1 pot: inactive; hERG rescue: -2; KCNK3 block: inactive; KCNK9 inh: inactive; KCNQ1 inh: inactive

How did COc1cccc(OCCNc2ccc([N+](=O)[O-])cn2)c1 do in these assays?
KCNK3 block: inactive

Results for CCOC(=O)/C(C#N)=C/c1c(N2CCN(c3ccc(OC)cc3)CC2)nc2c(C)cccn2c1=O ?
KCNQ1 pot: inactive; hERG rescue: -8; KCNK3 block: -12*; KCNK9 inh: inactive; KCNQ1 inh: inactive; KCNK3 inh conf: 83*; KCNK3 uninduced: 0.15*

How did COc1ccc(C2CC(=O)C=C(NCCC(C)C)C2)cc1 (centres undefined) do in these assays?
KCNQ1 pot: inactive; hERG rescue: -15; KCNK3 block: -22*; KCNK9 inh: inactive; KCNQ1 inh: inactive; KCNK3 inh conf: 111*; KCNK3 uninduced: inactive

What do the screens show for `CSCc1c(C(=O)OCC(=O)NC2CCCCC2)oc2ccccc12`?
KCNK3 block: inactive

What do the screens show for `O=C(NCCc1csc(-c2ccccc2)n1)c1ccc(Br)o1`?
KCNQ1 pot: inactive; hERG rescue: -19; KCNK3 block: -11*; KCNK9 inh: inactive; KCNQ1 inh: inactive; KCNK3 inh conf: 92*; KCNK3 uninduced: inactive

How did Cc1ccc(C)c(CSC2=NCCN2S(=O)(=O)c2ccccc2)c1 do in these assays?
KCNQ1 pot: inactive; hERG rescue: -11; KCNK3 block: -11*; KCNK9 inh: -7.9*; KCNQ1 inh: inactive; KCNK3 inh conf: 129*; KCNK3 uninduced: 0.15*

What do the screens show for `CC12CCC(=O)C=C1CCC1C2CCC2(C)C(c3csc(N)n3)CCC12` (centres undefined)?
KCNK3 block: -14*; KCNK3 inh conf: 133*; KCNK3 uninduced: 0.12*

Results for COc1ccccc1N1CCN(C(=O)c2ccc3c(c2)NC(=O)C(CSCc2ccccc2C)N3)CC1 (centres undefined) ?
KCNQ1 pot: inactive; hERG rescue: -8; KCNK9 inh: inactive; KCNQ1 inh: inactive

How did Cc1nc(-c2cccc(NC(=O)c3cccs3)c2)cs1 do in these assays?
KCNQ1 pot: inactive; hERG rescue: -16; KCNK3 block: inactive; KCNK9 inh: inactive; KCNQ1 inh: inactive

Results for COc1ccc(CCNC(=O)COC(=O)c2cc(S(=O)(=O)N3CCOCC3)ccc2C)cc1OC ?
KCNK3 block: inactive

What do the screens show for `CC(Sc1nnc(Cc2cccs2)n1C1CC1)C(=O)NC1CCS(=O)(=O)C1` (centres undefined)?
KCNK3 block: inactive

What do the screens show for `O=C(O)c1ccc(N=Nc2c(O)[nH]c3ccccc23)cc1`?
KCNQ1 pot: inactive; hERG rescue: -17; KCNK3 block: inactive; KCNK9 inh: inactive; KCNQ1 inh: inactive

What do the screens show for `CN1CCSc2ccc(C(=O)NCc3cccc(Br)c3)cc21`?
KCNQ1 pot: inactive; hERG rescue: -14; KCNK3 block: -14*; KCNK9 inh: inactive; KCNQ1 inh: inactive; KCNK3 inh conf: 120*; KCNK3 uninduced: 0.16*

What do the screens show for `COc1ccc(S(=O)(=O)NNC(=O)c2csc(-n3nc(C)cc3C(F)(F)F)n2)cc1OC`?
KCNQ1 pot: inactive; hERG rescue: -4; KCNK3 block: inactive; KCNK9 inh: inactive; KCNQ1 inh: inactive

Screens (PubChem)
